Assay results from ChEMBL document CHEMBL4184228, “Reversed isoniazids: Design, synthesis and evaluation against Mycobacterium tuberculosis” (Bioorg Med Chem, 2018).
In brackets after ≈: the same amount, converted by molar mass.

Columns and labels:
[1] = tested on: Mycobacterium tuberculosis; assay: Antimycobacterial activity against Mycobacterium bovis BCG; format: functional; conditions: variant bovis BCG
[2] = tested on: Mycobacterium tuberculosis; assay: Growth inhibition of Mycobacterium bovis BCG infected in PBMC assessed as decrease in [3H]-uridine incorporation at <= IC20 after 72 hrs by microbeta scintillation counting analysis; format: functional, variant bovis BCG
How it was run: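 PBMCs at 1.5x10^4/well; non-adherent cells are washed off after 24 h. Adherent monocytes are cultured 6 days, then infected with BCG at MOI 3 for 4 h and washed three times. Drugs are added at concentrations at or below the THP-1 IC20 for 72 h.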

SMILES | MIC [1] | growth inhibition (GI) [2]
CN(C)CCCN1c2ccccc2Sc2ccc(Cl)cc21 [CHLORPROMAZINE] | 4 µM (≈ 1.28 µg/mL) | 40%
O=C(NNCCCN1c2ccccc2Sc2ccccc21)c1ccncc1 | 13.3 µM (≈ 5.01 µg/mL) | >90%
O=C(NNCCCN1CCC(N2c3ccccc3Sc3ccc(Cl)cc32)CC1)c1ccncc1 | 1 µM (≈ 0.494 µg/mL) | >90%
O=C(NNCCCN1c2ccccc2Sc2ccccc21)c1ccccc1 | 26.6 µM (≈ 9.99 µg/mL) | 40%
NNC(=O)c1ccncc1 [ISONIAZID] | 0.015 µM (≈ 0.00206 µg/mL) | >90%
O=C(NNCCCN1c2ccccc2Sc2ccc(Cl)cc21)c1ccncc1 | 2.44 µM (≈ 1 µg/mL) | >90%
O=C(NNCCCN1c2ccccc2Sc2ccc(Cl)cc21)c1ccccc1 | 12.2 µM (≈ 5 µg/mL) | 40%
O=C(NNCCCN1c2ccccc2CCc2ccccc21)c1ccncc1 | 13.4 µM (≈ 5 µg/mL) | >90%
